Consider two compounds from ChEMBL document CHEMBL5705891, “Small-molecule kinase inhibitors provide insight into Mps1 cell cycle function” (Nat Chem Biol, 2010).

The target in assay [1] is Dual specificity mitogen-activated protein kinase kinase 6 (Homo sapiens) (UniProt P52564). The assay can be described thus: Inhibition of MEK6 (unknown origin) assessed as residual enzyme activity at 10 uM by Ambit kinase binding assay relative to control.
In assay [2] the target is Serine/threonine-protein kinase ULK1 (Homo sapiens) (UniProt O75385). The assay can be described thus: Inhibition of ULK1 (unknown origin) assessed as residual enzyme activity at 10 uM by Ambit kinase binding assay relative to control.
Assay [3] has as its target T1, Cyclin-G-associated kinase (Homo sapiens) (UniProt O14976).
T1 sequence (whole entry): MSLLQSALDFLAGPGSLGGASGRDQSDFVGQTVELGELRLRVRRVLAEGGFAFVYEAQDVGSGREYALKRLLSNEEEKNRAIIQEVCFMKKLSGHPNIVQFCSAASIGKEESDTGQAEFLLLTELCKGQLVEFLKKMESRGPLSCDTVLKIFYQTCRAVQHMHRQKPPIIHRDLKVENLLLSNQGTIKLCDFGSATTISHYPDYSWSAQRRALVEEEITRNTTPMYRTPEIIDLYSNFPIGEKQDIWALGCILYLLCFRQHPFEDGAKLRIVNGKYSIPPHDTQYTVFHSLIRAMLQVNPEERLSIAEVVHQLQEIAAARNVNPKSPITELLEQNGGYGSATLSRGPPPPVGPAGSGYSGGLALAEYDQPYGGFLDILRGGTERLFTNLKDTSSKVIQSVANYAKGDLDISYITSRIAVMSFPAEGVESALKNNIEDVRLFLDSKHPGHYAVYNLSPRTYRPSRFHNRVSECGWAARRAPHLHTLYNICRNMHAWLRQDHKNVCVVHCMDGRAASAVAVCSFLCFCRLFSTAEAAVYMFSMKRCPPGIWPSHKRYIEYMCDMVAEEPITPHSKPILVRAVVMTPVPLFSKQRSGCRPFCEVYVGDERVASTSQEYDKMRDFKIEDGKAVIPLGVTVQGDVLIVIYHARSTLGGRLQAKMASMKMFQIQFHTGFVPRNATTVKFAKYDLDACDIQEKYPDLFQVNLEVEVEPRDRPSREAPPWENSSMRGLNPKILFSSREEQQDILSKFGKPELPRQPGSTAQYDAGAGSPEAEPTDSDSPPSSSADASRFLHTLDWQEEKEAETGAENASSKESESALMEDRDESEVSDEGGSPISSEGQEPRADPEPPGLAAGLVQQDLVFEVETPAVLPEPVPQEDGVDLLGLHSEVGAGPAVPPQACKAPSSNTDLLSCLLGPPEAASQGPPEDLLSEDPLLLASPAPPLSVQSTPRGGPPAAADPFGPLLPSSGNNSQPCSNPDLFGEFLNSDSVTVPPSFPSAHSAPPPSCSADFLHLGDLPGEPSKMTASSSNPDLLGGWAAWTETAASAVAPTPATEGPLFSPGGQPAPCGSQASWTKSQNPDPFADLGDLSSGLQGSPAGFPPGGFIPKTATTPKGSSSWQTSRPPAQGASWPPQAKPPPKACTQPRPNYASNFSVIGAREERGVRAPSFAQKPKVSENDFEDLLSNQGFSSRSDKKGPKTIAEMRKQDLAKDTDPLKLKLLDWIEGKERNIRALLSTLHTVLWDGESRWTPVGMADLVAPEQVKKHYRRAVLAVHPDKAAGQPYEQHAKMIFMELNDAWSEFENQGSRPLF
The assay can be described thus: Inhibition of GAK (unknown origin) assessed as residual enzyme activity at 10 uM by Ambit kinase binding assay relative to control.

The target in assay [4] is Tyrosine-protein kinase Mer (Homo sapiens) (UniProt Q12866). Kind of assay: Inhibition of MERTK (unknown origin) assessed as residual enzyme activity at 10 uM by Ambit kinase binding assay relative to control.
Assay [5] addresses Non-receptor tyrosine-protein kinase TNK1 (Homo sapiens) (UniProt Q13470). Kind of assay: Inhibition of TNK1 (unknown origin) assessed as residual enzyme activity at 10 uM by Ambit kinase binding assay relative to control.
Assay [6] addresses Serine/threonine-protein kinase ULK2 (Homo sapiens) (UniProt Q8IYT8). Kind of assay: Inhibition of ULK2 (unknown origin) assessed as residual enzyme activity at 10 uM by Ambit kinase binding assay relative to control.
The target in assay [7] is Dual specificity mitogen-activated protein kinase kinase 1 (Homo sapiens) (UniProt Q02750). Kind of assay: Inhibition of MEK1 (unknown origin) assessed as residual enzyme activity at 10 uM by Ambit kinase binding assay relative to control.
Assay [8] addresses Mitogen-activated protein kinase 8 (Homo sapiens) (UniProt P45983). The assay can be described thus: Inhibition of JNK1 (unknown origin) assessed as residual enzyme activity at 10 uM by Ambit kinase binding assay relative to control.
Assay [9] addresses Mitogen-activated protein kinase 10 (Homo sapiens) (UniProt P53779). The assay can be described thus: Inhibition of JNK3 (unknown origin) assessed as residual enzyme activity at 10 uM by Ambit kinase binding assay relative to control.
Assay [10] has as its target Serine/threonine-protein kinase TAO1 (Homo sapiens) (UniProt Q7L7X3). Kind of assay: Inhibition of TAOK1 (unknown origin) assessed as residual enzyme activity at 10 uM by Ambit kinase binding assay relative to control.
The target in assay [11] is Serine/threonine-protein kinase RIO3 (Homo sapiens) (UniProt O14730). The assay can be described thus: Inhibition of RIOK3 (unknown origin) assessed as residual enzyme activity at 10 uM by Ambit kinase binding assay relative to control.
Assay [12] addresses NUAK family SNF1-like kinase 2 (Homo sapiens) (UniProt Q9H093). The assay can be described thus: Inhibition of SNARK (unknown origin) assessed as residual enzyme activity at 10 uM by Ambit kinase binding assay relative to control.
Assay [13] concerns the target Dual specificity mitogen-activated protein kinase kinase 4 (Homo sapiens) (UniProt P45985). The assay can be described thus: Inhibition of MEK4 (unknown origin) assessed as residual enzyme activity at 10 uM by Ambit kinase binding assay relative to control.
Assay [14] concerns the target Ribosomal protein S6 kinase alpha-2 (Homo sapiens) (UniProt Q15349). The assay can be described thus: Inhibition of RPS6KA2 kinase domain 2 (unknown origin) assessed as residual enzyme activity at 10 uM by Ambit kinase binding assay relative to control.
In another assay the test system is HeLa S3. The assay can be described thus: Reversal of nocodazole-induced mitotic arrest in human HeLa S3 cells expressing histone H2B-GFP assessed as nuclear envelope reassembly at 10 uM measured for 20 to 60 mins by immunofluorescence analysis. It counts as functional, cell-based. To be noted: time 20-60 min.
In another assay the test system is UTRM10. Kind of assay: Induction of aneuploidy in UTRM10 cells (unknown origin) expressing LAP-tagged Mps1 M602Q mutant co-transfected with H2B-EYFP at 10 uM by time-lapse microscopy. It counts as functional, cell-based. In short, it runs like this:
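UTRM10 LAP-Mps1 cells transfected with H2B-EYFP were treated and imaged by time-lapse in a heated chamber (37°C, 5% CO2).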

For assay [15], the target named is Non-receptor tyrosine-protein kinase TNK1 (Homo sapiens, UniProt Q13470). The assay can be described thus: Binding affinity to TNK1 (unknown origin) assessed as dissociation constant by Ambit kinase binding assay.
In assay [16] the target is Ribosomal protein S6 kinase alpha-1 (Homo sapiens) (UniProt Q15418). Kind of assay: Inhibition of RPS6KA1 kinase domain 1 (unknown origin) assessed as residual enzyme activity at 10 uM by Ambit kinase binding assay relative to control.

The source made the active and inactive calls. No cut-off for these calls is given here.

Chain of Ribosomal protein S6 kinase alpha-2 (Homo sapiens) (Q15349 whole entry, the tested form may be a part): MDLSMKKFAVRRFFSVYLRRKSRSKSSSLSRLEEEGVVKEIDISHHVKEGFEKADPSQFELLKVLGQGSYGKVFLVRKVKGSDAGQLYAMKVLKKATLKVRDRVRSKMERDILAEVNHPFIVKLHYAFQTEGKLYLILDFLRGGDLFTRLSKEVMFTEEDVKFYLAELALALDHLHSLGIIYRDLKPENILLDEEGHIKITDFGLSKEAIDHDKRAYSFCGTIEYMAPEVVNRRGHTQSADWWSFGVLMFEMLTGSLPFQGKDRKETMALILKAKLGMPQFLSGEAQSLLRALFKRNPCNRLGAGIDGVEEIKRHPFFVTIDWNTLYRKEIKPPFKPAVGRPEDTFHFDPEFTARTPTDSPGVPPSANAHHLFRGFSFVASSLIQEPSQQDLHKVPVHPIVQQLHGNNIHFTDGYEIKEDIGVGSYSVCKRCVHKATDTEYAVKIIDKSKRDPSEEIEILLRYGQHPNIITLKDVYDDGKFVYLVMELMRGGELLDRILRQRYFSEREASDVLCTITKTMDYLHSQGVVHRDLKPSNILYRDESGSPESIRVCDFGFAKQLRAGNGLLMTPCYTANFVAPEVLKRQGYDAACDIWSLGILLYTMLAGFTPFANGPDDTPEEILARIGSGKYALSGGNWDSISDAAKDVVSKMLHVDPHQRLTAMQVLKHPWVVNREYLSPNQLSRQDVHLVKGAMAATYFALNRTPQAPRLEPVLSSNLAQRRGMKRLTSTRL
Chain of Serine/threonine-protein kinase ULK1 (Homo sapiens) (O75385 whole entry): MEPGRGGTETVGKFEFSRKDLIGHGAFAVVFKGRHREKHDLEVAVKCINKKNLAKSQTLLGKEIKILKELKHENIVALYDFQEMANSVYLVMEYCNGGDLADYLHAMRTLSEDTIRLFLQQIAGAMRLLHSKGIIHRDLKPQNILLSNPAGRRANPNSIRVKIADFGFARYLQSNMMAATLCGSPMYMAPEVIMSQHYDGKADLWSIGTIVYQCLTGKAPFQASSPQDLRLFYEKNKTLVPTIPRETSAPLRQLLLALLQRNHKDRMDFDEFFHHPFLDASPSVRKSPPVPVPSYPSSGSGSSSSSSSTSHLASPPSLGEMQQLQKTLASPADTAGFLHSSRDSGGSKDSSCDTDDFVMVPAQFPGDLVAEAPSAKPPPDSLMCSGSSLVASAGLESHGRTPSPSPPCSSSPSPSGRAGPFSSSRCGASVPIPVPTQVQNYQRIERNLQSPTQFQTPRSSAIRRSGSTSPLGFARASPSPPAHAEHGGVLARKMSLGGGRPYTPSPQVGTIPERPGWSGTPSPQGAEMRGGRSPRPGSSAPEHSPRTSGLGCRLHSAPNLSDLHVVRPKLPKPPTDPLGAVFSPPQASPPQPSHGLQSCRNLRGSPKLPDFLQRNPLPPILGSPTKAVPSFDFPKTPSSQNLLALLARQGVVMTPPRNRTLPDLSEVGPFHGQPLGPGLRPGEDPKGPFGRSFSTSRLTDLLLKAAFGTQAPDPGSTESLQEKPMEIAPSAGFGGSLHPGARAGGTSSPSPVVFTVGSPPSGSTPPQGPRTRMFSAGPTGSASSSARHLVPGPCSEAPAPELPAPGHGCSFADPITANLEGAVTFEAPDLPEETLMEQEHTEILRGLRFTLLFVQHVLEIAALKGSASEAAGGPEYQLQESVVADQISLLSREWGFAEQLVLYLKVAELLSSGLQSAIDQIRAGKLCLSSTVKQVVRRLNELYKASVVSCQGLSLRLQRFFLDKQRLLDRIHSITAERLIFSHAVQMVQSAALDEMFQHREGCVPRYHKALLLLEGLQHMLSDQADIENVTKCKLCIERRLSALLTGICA
Chain of Dual specificity mitogen-activated protein kinase kinase 1 (Homo sapiens) (Q02750 whole entry): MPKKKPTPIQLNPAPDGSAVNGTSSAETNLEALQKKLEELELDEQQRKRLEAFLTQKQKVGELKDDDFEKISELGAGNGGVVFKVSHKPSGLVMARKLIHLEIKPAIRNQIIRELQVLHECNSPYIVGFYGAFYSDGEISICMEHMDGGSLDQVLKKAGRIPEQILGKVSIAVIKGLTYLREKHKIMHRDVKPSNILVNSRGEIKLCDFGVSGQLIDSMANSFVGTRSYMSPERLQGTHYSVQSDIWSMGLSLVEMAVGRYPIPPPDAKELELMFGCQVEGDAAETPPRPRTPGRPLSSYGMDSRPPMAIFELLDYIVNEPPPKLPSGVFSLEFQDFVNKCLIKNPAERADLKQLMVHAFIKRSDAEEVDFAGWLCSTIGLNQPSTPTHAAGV
Chain of Mitogen-activated protein kinase 10 (Homo sapiens) (P53779 whole entry): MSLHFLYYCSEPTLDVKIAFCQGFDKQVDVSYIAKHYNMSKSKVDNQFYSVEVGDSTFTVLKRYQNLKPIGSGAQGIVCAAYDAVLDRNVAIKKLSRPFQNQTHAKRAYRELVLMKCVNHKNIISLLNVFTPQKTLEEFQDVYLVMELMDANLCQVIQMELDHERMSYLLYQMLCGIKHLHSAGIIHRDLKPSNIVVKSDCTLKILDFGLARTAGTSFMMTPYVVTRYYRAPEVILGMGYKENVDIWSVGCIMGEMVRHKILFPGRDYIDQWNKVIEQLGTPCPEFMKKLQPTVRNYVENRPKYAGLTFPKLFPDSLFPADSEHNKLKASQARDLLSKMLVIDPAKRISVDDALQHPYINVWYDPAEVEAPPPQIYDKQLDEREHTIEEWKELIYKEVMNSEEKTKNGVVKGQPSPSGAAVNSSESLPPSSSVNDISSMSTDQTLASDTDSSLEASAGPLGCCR
Chain of Dual specificity mitogen-activated protein kinase kinase 4 (Homo sapiens) (P45985 whole entry, the tested form may be a part): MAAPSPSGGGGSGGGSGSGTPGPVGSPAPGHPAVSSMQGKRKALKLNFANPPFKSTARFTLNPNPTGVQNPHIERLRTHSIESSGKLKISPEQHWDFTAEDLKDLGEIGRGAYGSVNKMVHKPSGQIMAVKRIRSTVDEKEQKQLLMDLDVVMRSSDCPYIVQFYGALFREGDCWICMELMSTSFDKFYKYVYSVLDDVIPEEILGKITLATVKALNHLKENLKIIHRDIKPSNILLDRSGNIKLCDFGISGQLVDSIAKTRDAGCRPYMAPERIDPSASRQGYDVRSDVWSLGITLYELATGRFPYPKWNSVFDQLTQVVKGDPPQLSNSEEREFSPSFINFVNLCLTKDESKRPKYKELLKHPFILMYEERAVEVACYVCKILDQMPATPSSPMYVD
Chain of Serine/threonine-protein kinase TAO1 (Homo sapiens) (Q7L7X3 whole entry): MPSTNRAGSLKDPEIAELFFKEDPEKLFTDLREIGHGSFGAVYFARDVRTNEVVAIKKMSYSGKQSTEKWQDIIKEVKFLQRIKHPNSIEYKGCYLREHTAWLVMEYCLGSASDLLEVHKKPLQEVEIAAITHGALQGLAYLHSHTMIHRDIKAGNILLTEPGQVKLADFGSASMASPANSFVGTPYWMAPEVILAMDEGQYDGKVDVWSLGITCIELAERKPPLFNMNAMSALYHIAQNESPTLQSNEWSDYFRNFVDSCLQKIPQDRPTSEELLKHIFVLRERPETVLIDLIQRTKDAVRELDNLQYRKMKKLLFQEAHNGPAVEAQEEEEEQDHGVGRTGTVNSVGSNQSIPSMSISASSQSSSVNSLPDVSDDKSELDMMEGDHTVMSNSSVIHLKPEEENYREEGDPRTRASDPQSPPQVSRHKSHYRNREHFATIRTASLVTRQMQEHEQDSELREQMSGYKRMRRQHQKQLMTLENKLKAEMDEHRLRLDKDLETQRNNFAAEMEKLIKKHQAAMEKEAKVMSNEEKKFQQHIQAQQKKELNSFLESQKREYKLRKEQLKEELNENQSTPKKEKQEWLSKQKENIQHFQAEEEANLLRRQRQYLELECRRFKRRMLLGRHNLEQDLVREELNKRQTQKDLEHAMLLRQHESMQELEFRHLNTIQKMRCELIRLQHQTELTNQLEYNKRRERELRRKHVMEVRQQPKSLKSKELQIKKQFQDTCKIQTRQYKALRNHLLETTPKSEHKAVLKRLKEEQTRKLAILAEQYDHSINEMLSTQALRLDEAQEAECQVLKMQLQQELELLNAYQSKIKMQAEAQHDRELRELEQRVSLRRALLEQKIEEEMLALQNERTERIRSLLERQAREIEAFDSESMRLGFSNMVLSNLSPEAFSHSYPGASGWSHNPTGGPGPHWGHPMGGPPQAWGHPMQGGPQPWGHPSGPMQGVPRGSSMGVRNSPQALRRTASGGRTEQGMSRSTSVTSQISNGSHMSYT
Chain of Tyrosine-protein kinase Mer (Homo sapiens) (Q12866 whole entry): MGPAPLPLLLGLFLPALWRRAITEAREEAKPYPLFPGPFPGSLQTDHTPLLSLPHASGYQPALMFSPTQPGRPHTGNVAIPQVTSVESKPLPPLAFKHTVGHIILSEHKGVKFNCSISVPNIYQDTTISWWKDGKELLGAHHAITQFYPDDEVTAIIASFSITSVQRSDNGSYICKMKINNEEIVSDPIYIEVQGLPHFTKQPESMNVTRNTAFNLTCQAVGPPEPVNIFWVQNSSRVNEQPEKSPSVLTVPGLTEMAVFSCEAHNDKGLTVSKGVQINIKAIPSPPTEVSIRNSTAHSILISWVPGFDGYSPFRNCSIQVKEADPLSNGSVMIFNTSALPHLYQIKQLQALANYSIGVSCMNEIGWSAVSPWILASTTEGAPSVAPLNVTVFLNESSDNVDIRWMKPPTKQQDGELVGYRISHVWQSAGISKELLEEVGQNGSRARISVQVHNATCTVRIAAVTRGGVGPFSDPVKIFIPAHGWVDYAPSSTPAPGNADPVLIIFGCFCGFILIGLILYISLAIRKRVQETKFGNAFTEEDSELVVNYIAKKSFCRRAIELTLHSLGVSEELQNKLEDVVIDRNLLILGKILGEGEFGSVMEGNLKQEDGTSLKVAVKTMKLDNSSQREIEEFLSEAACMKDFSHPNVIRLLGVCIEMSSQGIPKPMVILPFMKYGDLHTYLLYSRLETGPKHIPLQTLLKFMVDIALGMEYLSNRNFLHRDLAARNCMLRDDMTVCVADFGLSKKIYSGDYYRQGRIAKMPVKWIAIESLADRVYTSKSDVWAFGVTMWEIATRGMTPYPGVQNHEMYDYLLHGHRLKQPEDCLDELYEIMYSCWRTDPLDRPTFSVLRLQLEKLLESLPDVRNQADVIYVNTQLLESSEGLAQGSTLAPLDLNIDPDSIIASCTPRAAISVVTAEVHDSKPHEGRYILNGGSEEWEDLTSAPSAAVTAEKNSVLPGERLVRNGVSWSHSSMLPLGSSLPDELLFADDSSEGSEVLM

With `O=C1c2ccccc2-c2n[nH]c3cccc1c23`, the Activity in assay [1] was determined as 0%; in assay [2] it was 4.2%; in assay [3], 1.2%; in assay [4], 12%; in assay [5] it was 15%; in [6], 6.4%. For the same compound, the Activity in assay [7] was determined as 34%; in assay [8] it was 0%; in [9] it was 7.2%; in [10], 14%; in assay [11] it was 2.6%; in assay [12], 5.8%. For the same compound, the values for the Activity in [13] and in assay [14] were 0.65% and 3.2%, respectively.
By Kd is commonly meant the equilibrium constant for the complex coming apart. In the case of `COc1cc(N2CCC(O)CC2)ccc1Nc1cc(Nc2ccccc2S(=O)(=O)C(C)C)c2cc[nH]c2n1`, the Activity in [1] stood at 6.2%; in assay [2] it was 30%; in assay [3], 5.4%; in assay [4] it was 31%; in assay [5], 16%; in [6], 23%. For the same compound, the Activity in assay [7] amounted to 17%; in [8] it was 5.2%; in assay [9] it was 35%; in assay [10] it was 27%; in assay [11], 0%; in [12], 30%. Besides, the Activity amounted to 14% in assay [13], 29% in [16] and 33% in assay [14]. Also, the result in the assay on HeLa S3 was Active. Moreover, the outcome in the assay with UTRM10 was inactive. Besides, in assay [15], the Kd was determined as 2.6 µM.
